Measured values: ChEMBL document CHEMBL4118152, “Discovery of Potent and Selective Periphery-Restricted Quinazoline Inhibitors of the Cyclic Nucleotide Phosphodiesterase PDE1” (J Med Chem, 2018)

What was measured:
[1] = species: Homo sapiens; test: Inhibition of human GABA-B receptor at 10 uM relative to control
[2] = molecular target: Kappa-type opioid receptor (Homo sapiens) (UniProt P41145); test: Inhibition of human kappa opioid receptor at 10 uM relative to control
[3] = species: Homo sapiens; test: Inhibition of human endothelin receptor at 10 uM relative to control
[4] = molecular target: Sodium-dependent noradrenaline transporter (Homo sapiens) (UniProt P23975); test: Inhibition of human norepinephrine transporter at 10 uM relative to control
[5] = molecular target: Muscarinic acetylcholine receptor M4 (Homo sapiens) (UniProt P08173); test: Inhibition of human muscarinic M4 receptor at 10 uM relative to control
[6] = molecular target: Prostaglandin G/H synthase 1 (Homo sapiens) (UniProt P23219); test: Inhibition of recombinant human Cyclooxygenase 1 using arachidonic acid/ADHP as substrate at 10 uM after 3 mins by Fluorimetric method relative to control
[7] = Fraction unbound in Wistar Hannover rat brain at 1 mg/kg, sc measured at 0.5 to 4 hrs post dose by LC-MS/MS analysis; type: ADME, organism-based
[8] = molecular target: Somatostatin receptor type 4 (Homo sapiens) (UniProt P31391); test: Inhibition of human Somatostatin 4 receptor at 10 uM relative to control
[9] = molecular target: D(3) dopamine receptor (Homo sapiens) (UniProt P35462); test: Inhibition of human dopamine D3 receptor at 10 uM relative to control
[10] = molecular target: 5-hydroxytryptamine receptor 6 (Homo sapiens) (UniProt P50406); test: Inhibition of human 5-HT6 receptor at 10 uM relative to control
[11] = molecular target: Histamine H2 receptor (Homo sapiens) (UniProt P25021); test: Inhibition of human histamine H2 receptor at 10 uM relative to control
[12] = species: Mus musculus; test: Inhibition of mouse brain rolipram binding site assessed as [3H]rolipram uptake at 10 uM after 60 mins by scintillation counting analysis relative to control
[13] = species: Homo sapiens; test: Selectivity ratio of IC50 for full length recombinant human PDE11A4 to IC50 for full length recombinant human PDE1A
Method in brief: (§1)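 IC50s were measured against recombinant PDEs, all human except PDE6A (bovine). Each enzyme was given its appropriate cAMP or cGMP substrate at below 1/3 of its Km. IC50s are the mean of n = 3 or more. The selectivity ratio is the IC50 for the other PDE divided by the IC50 for PDE1B1 or PDE1A.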

[14] = molecular target: Beta-2 adrenergic receptor (Homo sapiens) (UniProt P07550); test: Inhibition of human beta 2 adrenergic receptor at 10 uM relative to control
[15] = molecular target: Vasopressin V2 receptor (Homo sapiens) (UniProt P30518); test: Inhibition of human Vasopressin 2 receptor at 10 uM relative to control
[16] = molecular target: Carbonic anhydrase 2 (Homo sapiens) (UniProt P00918); test: Inhibition of human carbonic anhydrase 2 using 4-nitrophenyl acetate as substrate at 10 uM after 20 mins by spectrophotometric method relative to control
[17] = molecular target: Melatonin receptor type 1A (Homo sapiens) (UniProt P48039); test: Inhibition of human MT1A at 10 uM relative to control
[18] = species: Homo sapiens; test: Selectivity ratio of IC50 for full length recombinant human PDE10A1 to IC50 for full length recombinant human PDE1A; method in brief: as §1
[19] = Drug uptake in Wistar Hannover rat cerebrospinal fluid at 1 mg/kg, sc measured at 4 hrs post dose by LC-MS/MS analysis; type: ADME, organism-based; conditions: in vivo, BLD = below limit of detection
Method in brief: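 Rats were dosed subcutaneously at 1 mg/kg. CSF, plasma and brain were sampled at 0.5, 1, 2 and 4 h post dose and analysed for drug concentration. Values are means at each time point.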

[20] = molecular target: Muscarinic acetylcholine receptor M5 (Homo sapiens) (UniProt P08912); test: Inhibition of human muscarinic M5 receptor at 10 uM relative to control
[21] = species: Homo sapiens; test: Selectivity ratio of IC50 for full length recombinant human PDE1C to IC50 for full length recombinant human PDE1B1; method in brief: as §1
[22] = Fraction unbound in Wistar Hannover rat brain at 1 mg/kg, sc measured at 1 hr post dose by LC-MS/MS analysis; type: ADME, organism-based; conditions: in vivo
[23] = Fraction unbound in Wistar Hannover rat plasma at 1 mg/kg, sc measured at 1 hr post dose by LC-MS/MS analysis; type: ADME, organism-based; conditions: in vivo
[24] = molecular target: Adenosine receptor A1 (Homo sapiens) (UniProt P30542); test: Inhibition of human adenosine A1 receptor at 10 uM relative to control
[25] = molecular target: 5-hydroxytryptamine receptor 4 (Homo sapiens) (UniProt Q13639); test: Inhibition of human 5-HT4E receptor at 10 uM relative to control
[26] = molecular target: Androgen receptor (Homo sapiens) (UniProt P10275); test: Inhibition of human Androgen receptor at 10 uM relative to control
[27] = molecular target: Substance-K receptor (Homo sapiens) (UniProt P21452); test: Inhibition of NK2 receptor (unknown origin) at 10 uM relative to control
[28] = Fraction unbound in Wistar Hannover rat plasma at 1 mg/kg, sc measured at 2 hrs post dose by LC-MS/MS analysis; type: ADME, organism-based; conditions: in vivo
[29] = species: Homo sapiens; test: Selectivity ratio of IC50 for full length recombinant human PDE7B to IC50 for full length recombinant human PDE1B1; method in brief: as §1
[30] = Ratio of fraction unbound in Wistar Hannover rat brain to plasma at 1 mg/kg, sc measured at 2 hrs post dose by LC-MS/MS analysis; type: ADME, organism-based; conditions: in vivo
[31] = molecular target: Sodium-dependent dopamine transporter (Homo sapiens) (UniProt Q01959); test: Inhibition of dopamine transporter (unknown origin) at 10 uM relative to control
[32] = molecular target: 5-hydroxytryptamine receptor 7 (Homo sapiens) (UniProt P34969); test: Inhibition of human 5-HT7 receptor at 10 uM relative to control
[33] = molecular target: Cysteinyl leukotriene receptor 1 (Homo sapiens) (UniProt Q9Y271); test: Inhibition of human leukotriene D4 receptor at 10 uM relative to control
[34] = molecular target: Beta-3 adrenergic receptor (Homo sapiens) (UniProt P13945); test: Inhibition of human beta 3 adrenergic receptor at 10 uM relative to control
[35] = molecular target: D(4) dopamine receptor (Homo sapiens) (UniProt P21917); test: Inhibition of dopamine D4 receptor (unknown origin) at 10 uM relative to control
[36] = species: Rattus norvegicus; test: Displacement of [3H]D888 from rat brain L-type calcium channel verapamil binding site at 10 uM after 30 mins by scintillation counting analysis relative to control
[37] = molecular target: Angiotensin-converting enzyme (Homo sapiens) (UniProt P12821); test: Inhibition of recombinant human Acetylcholinesterase using acetylthiocholine as substrate at 10 uM after 30 mins by spectrophotometric method relative to control
[38] = Ratio of drug uptake in cerebrospinal fluid to fraction unbound in plasma in Wistar Hannover rat at 1 mg/kg, sc measured at 2 hrs post dose by LC-MS/MS analysis; type: ADME, organism-based, CSF/Plasma; conditions: in vivo
[39] = molecular target: CYP2D6 (Homo sapiens, UniProt P10635); test: Inhibition of CYP2D6 (unknown origin) at 10 uM relative to control; type: ADME

Sequence of Kappa-type opioid receptor (Homo sapiens) (P41145 whole entry): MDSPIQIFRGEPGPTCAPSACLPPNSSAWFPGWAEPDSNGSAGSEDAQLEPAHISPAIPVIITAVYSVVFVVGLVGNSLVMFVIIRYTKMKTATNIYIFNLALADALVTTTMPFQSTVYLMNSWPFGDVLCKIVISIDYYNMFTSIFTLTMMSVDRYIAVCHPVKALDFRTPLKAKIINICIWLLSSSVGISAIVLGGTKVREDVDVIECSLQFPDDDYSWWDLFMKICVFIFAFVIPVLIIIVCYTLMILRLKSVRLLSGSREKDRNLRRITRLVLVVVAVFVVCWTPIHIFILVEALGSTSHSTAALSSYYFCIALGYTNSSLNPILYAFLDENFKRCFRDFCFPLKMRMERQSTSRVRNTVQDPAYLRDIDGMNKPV
Sequence of Substance-K receptor (Homo sapiens) (P21452 whole entry): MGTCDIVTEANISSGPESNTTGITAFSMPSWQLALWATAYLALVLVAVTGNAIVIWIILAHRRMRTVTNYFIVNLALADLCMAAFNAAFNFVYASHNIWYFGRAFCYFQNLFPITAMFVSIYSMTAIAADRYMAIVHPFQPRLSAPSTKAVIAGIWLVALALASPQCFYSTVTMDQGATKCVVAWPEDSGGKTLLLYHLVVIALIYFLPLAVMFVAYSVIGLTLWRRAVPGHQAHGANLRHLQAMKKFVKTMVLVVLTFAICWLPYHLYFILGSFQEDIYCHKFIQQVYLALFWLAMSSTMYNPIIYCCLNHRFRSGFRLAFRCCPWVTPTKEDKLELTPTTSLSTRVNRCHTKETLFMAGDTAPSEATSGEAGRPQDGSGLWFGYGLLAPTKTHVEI
Sequence of Beta-2 adrenergic receptor (Homo sapiens) (P07550 whole entry, looked up): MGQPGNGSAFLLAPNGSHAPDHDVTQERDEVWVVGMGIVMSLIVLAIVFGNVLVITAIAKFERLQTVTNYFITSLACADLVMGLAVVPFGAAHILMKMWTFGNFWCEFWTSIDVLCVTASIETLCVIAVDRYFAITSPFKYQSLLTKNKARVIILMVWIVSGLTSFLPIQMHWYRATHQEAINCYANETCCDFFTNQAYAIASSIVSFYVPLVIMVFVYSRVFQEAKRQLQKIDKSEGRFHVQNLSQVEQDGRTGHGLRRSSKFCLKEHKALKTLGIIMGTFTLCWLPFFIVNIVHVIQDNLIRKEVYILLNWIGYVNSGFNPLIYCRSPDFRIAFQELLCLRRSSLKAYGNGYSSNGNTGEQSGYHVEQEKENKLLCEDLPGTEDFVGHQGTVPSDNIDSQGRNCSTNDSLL
Sequence of Cysteinyl leukotriene receptor 1 (Homo sapiens) (Q9Y271 whole entry): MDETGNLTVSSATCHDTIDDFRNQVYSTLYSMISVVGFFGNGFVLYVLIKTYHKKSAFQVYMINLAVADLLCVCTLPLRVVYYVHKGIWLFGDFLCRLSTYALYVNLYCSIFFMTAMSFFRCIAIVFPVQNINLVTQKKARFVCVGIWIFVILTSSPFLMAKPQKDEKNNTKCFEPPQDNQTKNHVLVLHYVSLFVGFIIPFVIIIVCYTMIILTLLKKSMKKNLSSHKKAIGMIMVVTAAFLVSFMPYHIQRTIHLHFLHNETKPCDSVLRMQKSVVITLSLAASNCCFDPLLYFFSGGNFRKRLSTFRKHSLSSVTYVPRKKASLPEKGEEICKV
Sequence of Melatonin receptor type 1A (Homo sapiens) (P48039 whole entry): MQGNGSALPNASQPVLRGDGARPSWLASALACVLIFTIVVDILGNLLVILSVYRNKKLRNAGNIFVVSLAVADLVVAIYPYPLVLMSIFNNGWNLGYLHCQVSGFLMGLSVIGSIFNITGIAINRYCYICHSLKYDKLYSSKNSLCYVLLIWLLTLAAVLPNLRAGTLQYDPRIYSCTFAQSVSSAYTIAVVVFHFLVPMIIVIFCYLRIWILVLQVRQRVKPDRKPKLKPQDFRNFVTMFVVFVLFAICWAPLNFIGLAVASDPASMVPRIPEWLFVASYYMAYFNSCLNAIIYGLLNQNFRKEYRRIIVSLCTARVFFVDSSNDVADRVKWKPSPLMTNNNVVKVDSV
Sequence of Beta-3 adrenergic receptor (Homo sapiens) (P13945 whole entry, looked up): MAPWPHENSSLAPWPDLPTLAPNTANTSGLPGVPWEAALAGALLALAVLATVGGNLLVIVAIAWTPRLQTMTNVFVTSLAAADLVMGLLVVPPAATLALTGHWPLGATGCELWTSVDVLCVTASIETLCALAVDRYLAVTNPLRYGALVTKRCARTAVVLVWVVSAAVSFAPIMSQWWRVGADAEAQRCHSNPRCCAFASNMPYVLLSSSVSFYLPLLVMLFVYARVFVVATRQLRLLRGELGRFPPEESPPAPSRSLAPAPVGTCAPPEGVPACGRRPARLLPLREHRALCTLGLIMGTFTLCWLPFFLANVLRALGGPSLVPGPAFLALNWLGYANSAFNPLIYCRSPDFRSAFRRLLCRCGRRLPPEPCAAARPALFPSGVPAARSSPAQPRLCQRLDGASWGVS
Sequence of D(4) dopamine receptor (Homo sapiens) (P21917 whole entry): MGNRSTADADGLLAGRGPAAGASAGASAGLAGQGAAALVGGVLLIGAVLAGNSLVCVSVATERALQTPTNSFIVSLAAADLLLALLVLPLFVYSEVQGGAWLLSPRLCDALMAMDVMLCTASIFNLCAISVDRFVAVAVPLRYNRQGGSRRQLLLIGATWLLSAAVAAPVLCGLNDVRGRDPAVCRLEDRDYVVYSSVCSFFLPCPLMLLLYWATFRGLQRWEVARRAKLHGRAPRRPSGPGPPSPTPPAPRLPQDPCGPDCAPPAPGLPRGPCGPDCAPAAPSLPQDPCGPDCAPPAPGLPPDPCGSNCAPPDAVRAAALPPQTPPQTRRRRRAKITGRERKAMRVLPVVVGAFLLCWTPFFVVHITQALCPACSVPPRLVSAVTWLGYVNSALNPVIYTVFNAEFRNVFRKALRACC
Sequence of 5-hydroxytryptamine receptor 7 (Homo sapiens) (P34969 whole entry): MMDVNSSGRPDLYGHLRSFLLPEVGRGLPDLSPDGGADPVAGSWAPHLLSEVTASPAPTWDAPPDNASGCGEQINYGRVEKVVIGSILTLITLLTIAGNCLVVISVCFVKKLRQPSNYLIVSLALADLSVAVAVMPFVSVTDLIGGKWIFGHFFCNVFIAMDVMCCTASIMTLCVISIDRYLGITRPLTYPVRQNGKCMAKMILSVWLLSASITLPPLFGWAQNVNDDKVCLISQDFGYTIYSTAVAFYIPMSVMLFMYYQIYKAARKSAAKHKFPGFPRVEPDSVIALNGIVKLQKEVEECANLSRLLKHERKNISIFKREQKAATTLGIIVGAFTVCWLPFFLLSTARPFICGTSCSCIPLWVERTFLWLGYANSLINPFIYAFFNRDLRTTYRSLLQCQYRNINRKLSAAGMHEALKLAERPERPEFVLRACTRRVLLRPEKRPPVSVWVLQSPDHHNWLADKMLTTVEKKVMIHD
Sequence of D(3) dopamine receptor (Homo sapiens) (P35462 whole entry): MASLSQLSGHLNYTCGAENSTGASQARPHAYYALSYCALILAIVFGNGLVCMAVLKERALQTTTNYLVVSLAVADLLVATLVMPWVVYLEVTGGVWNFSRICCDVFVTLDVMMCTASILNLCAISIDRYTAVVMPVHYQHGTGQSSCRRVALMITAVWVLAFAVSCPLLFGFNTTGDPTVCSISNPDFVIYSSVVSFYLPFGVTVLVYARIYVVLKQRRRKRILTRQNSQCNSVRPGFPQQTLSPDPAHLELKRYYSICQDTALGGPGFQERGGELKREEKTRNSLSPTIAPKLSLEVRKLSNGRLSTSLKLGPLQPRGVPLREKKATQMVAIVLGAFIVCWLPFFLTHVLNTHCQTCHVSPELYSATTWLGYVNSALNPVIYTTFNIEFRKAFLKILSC
Sequence of Somatostatin receptor type 4 (Homo sapiens) (P31391 whole entry): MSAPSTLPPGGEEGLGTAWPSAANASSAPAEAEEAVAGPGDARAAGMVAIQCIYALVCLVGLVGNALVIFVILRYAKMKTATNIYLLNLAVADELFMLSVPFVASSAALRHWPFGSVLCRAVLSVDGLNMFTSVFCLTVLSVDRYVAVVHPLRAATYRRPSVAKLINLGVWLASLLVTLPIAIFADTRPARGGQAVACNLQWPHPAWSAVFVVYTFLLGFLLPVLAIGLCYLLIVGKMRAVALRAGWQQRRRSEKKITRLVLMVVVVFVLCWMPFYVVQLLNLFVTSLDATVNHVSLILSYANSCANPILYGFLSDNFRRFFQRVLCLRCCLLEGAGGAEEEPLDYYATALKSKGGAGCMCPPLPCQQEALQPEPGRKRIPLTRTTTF
Sequence of Sodium-dependent noradrenaline transporter (Homo sapiens) (P23975 whole entry): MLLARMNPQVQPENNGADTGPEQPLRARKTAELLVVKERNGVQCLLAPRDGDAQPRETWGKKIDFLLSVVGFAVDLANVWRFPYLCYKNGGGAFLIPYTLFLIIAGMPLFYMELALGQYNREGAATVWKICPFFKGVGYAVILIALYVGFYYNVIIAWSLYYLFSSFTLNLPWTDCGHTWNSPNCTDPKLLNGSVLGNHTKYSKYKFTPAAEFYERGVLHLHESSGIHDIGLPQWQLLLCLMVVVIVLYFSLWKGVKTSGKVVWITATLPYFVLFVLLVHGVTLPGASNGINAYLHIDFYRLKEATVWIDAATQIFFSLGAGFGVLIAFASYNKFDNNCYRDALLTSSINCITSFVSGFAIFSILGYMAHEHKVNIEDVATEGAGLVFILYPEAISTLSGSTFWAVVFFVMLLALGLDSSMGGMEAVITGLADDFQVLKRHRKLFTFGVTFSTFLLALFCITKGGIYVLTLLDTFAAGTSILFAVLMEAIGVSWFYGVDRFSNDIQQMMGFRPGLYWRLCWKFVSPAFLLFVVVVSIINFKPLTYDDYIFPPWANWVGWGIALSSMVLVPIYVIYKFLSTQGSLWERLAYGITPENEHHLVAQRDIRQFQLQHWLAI
Sequence of Adenosine receptor A1 (Homo sapiens) (P30542 whole entry): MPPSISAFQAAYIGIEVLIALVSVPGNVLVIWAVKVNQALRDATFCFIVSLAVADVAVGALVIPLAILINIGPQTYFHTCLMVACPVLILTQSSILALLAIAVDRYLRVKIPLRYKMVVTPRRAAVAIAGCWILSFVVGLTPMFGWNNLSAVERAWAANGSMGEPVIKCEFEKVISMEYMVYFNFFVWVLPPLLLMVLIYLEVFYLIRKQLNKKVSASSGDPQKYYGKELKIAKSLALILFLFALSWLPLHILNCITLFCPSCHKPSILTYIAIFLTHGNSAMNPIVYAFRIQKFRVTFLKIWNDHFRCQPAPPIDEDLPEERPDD

**Q.** What does the source list for COc1ccc2c(N[C@@H](C)Cc3cc(C)[nH]n3)ncnc2c1OC?
**A.** inhibition [1]: < 50%; inhibition [2]: < 50%; inhibition [3]: < 50%; inhibition [4]: < 50%; inhibition [5]: < 50%; inhibition [6]: < 50%; fraction unbound [7]: 0.2; inhibition [8]: < 50%; inhibition [9]: < 50%; inhibition [10]: < 50%; inhibition [11]: < 50%; inhibition [12]: < 50%; Ratio IC50 [13]: 826; inhibition [14]: < 50%; inhibition [15]: < 50%; inhibition [16]: < 50%; inhibition [17]: < 50%; Ratio IC50 [18]: 10; Drug uptake [19]: Bld; inhibition [20]: < 50%; Ratio IC50 [21]: 4.2; Drug uptake(free) [22]: 4 nM; Cp(f) [23]: 120 nM; inhibition [24]: < 50%; inhibition [25]: < 50%; inhibition [26]: < 50%; inhibition [27]: < 50%; Cp(f) [28]: 40 nM; Ratio IC50 [29]: 4540; Ratio [30]: 0.05; inhibition [31]: < 50%; inhibition [32]: < 50%; inhibition [33]: < 50%; inhibition [34]: < 50%; inhibition [35]: < 50%; inhibition [36]: < 50%; inhibition [37]: < 50%; Ratio [38]: 0.2; inhibition at 10 µM [39]: < 50%
